Measurements published in ChEMBL document CHEMBL4402547, “Synthesis and Pharmacological Characterization of Conformationally Restricted Retigabine Analogues as Novel Neuronal Kv7 Channel Activators” (J Med Chem, 2020).
Active and inactive are the calls of the source. No cut-off for these calls is given here.

Experiments:
[1] = biological target: T1, Potassium voltage-gated channel subfamily KQT member 2 (Homo sapiens, UniProt O43526); assay: Activation of human Kv7.2 expressed in CHO cells assessed as increase in channel current amplitude by whole cell patch clamp electrophysiology assay; type: cell-based
[2] = biological target: T2, Potassium voltage-gated channel subfamily KQT member 4 (Homo sapiens, UniProt P56696); assay: Activation of human Kv7.4 expressed in CHO cells assessed as increase in channel current amplitude by whole cell patch clamp electrophysiology assay; type: cell-based
T2 sequence (P56696 whole entry): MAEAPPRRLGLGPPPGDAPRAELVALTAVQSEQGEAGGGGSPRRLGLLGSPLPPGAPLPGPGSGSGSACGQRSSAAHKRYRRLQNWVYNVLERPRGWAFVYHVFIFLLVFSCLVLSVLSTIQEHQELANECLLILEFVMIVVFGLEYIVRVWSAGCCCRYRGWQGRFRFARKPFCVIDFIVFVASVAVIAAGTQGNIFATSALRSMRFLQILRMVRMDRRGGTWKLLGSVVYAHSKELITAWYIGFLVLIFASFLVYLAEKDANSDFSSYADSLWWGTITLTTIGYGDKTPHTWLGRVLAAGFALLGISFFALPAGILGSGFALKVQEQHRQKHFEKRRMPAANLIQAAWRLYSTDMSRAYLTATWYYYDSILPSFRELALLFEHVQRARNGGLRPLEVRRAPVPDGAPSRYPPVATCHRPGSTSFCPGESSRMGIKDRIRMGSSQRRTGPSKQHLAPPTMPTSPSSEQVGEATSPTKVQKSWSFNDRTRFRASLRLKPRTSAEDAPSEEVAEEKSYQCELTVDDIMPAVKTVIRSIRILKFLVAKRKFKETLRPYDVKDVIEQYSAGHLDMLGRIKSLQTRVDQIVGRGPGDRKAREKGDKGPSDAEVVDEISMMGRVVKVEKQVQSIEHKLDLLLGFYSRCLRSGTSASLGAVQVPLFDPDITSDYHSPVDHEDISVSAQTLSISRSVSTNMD

NAT (phase 2 metabolism) = assay: Drug metabolism in human liver S9 fractions assessed as assessed as NAT-mediated phase 2 metabolism at 1 mM preincubated for 5 mins followed by NADPH addition and measured after 60 mins by RP-UHPLC-DAD analysis relative to control; type: ADME, subcellular; details: read-out: Drug metabolism
In short: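 Compound (2 μL of 1 mM stock) in 100 mM phosphate buffer pH 7.4 with pooled human liver S9, preincubated 5 min, then NADPH added, 37°C for 60 min. For UGT: 5 mM UDPGA, alamethicin, 1 mM MgCl added; for NAT: 2 mM DTT, sulfamethazine, 4.5 mM acetyl DL-carnitine, 0.1 U/mL carnitine acetyltransferase. Stopped with ice-cold methanol; RP-UHPLC-DAD; % turnover = 100 − (60 min/0 min concentration × 100).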

[3] = biological target: T1, Potassium voltage-gated channel subfamily KQT member 2; assay: Activation of human Kv7.2 expressed in CHO cells assessed as maximal steady-state increase in current amplitude at 10 uM measured after 200 secs at holding potential of -40 mV by whole cell patch clamp electrophysiology assay; type: cell-based
[4] = biological target: Voltage-gated potassium channel, KQT; KCNQ2(Kv7.2)/KCNQ3(Kv7.3) (Homo sapiens, UniProt O43525+O43526); assay: Activation of human Kv7.2/Kv7.3 expressed in CHO cells assessed as increase in channel current amplitude by whole cell patch clamp electrophysiology assay; type: cell-based
In short: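 Human Kv7.2 plus Kv7.3 cDNAs co-transfected into CHO cells; whole-cell patch clamp at 20–22°C, extracellular solution pH 7.4. Drug applied at 0.01–10 μM to test concentration-dependent current increase.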

[5] = biological target: T1, Potassium voltage-gated channel subfamily KQT member 2; assay: Activation of human Kv7.2 expressed in CHO cells assessed as half-activation voltage at 0.03 uM in constant voltage pulse by whole cell patch clamp electrophysiology assay (reference value: -38.2 +/- 2 mV); type: cell-based
In short: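 Transiently transfected CHO cells (human Kv7.2 cDNA in pcDNA3.1, EGFP marker), recorded 24 h post-transfection by whole-cell patch clamp at 20–22°C; extracellular solution in mM 138 NaCl, 2 CaCl₂, 5.4 KCl, 1 MgCl₂, 10 glucose, 10 HEPES, pH 7.4. Constant voltage pulses before and after 0.03 μM compound; conductance/voltage curves fitted to double Boltzmann for V1/2 and maximal conductance.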

[6] = biological target: T1, Potassium voltage-gated channel subfamily KQT member 2; assay: Activation of human Kv7.2 expressed in CHO cells assessed as leftward shift in half-activation voltage at 0.03 uM in constant voltage pulse by whole cell patch clamp electrophysiology assay; type: cell-based
In short: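 CHO cells transiently expressing human Kv7.2, whole-cell patch clamp at 20–22°C, pH 7.4 bath. Currents activated by constant voltage pulses before and after 0.03 μM drug. Normalized conductance/voltage curves fitted to a double Boltzmann function to obtain half-activation voltage (V1/2).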

[7] = biological target: T1, Potassium voltage-gated channel subfamily KQT member 2; assay: Potency index, ratio of EC50 for RET to EC50 for test compound for activation of human Kv7.2 expressed in CHO cells; type: cell-based
[8] = biological target: T1, Potassium voltage-gated channel subfamily KQT member 2; assay: Activation of human Kv7.2 expressed in CHO cells assessed as maximal steady-state increase in current amplitude at 10 uM measured within 10 secs at holding potential of -40 mV by whole cell patch clamp electrophysiology assay; type: cell-based
In short: (§1)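 Human Kv7.2 transiently expressed in CHO cells, whole-cell patch clamp at 20–22°C, pH 7.4 HEPES-buffered extracellular solution under constant perfusion. Cells held at -80 mV; 3-s ramps -80 to +20 mV with and without compound; current at -40 mV taken as drug/control amplitude ratio, followed over time during application and wash-out; mean ± SEM of ≥3 cells from ≥2 transfections.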

[9] = Photostability of compound in pH 7.4 buffer assessed as formation of 4-fluorobenzaldehyde incubated for 6 hrs under visible light irradiation by HPLC analysis
[10] = biological target: T1, Potassium voltage-gated channel subfamily KQT member 2; assay: Activation of human Kv7.2 expressed in CHO cells assessed as current amplitude at 10 uM measured after 10 secs upon drug wash-out at holding potential of -40 mV by whole cell patch clamp electrophysiology assay; type: cell-based; in short: as §1
[11] = Photostability of compound in pH 7.4 buffer assessed as compound degradation at 100 ug/ml incubated for 6 hrs under artificial daylight D65 lamp-irradiation by HPLC analysis relative to control
In short: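 Compound from DMSO stock diluted in pH 7.4 buffer to final 1 mM, 10 μM or 1 μM in 1 cm quartz cells, held at 37°C under UV lamp (365 and 264 nm) or artificial daylight D65 lamp; dark controls in foil at 37°C. Aliquots taken at set intervals; loss of parent by HPLC (C18, TFA water/acetonitrile gradient, 254 nm).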

[12] = Photostability of compound in pH 7.4 buffer assessed as metabolite with phenazinium-dimer formation incubated for 6 hrs under visible light irradiation by HPLC/MS/MS analysis
[13] = Photostability of compound in pH 7.4 buffer assessed as formation of ethyl (2,4-bis((4-fluorobenzyl)amino)phenyl)carbamate by measuring retention time of metabolite incubated for 6 hrs under visible light irradiation by HPLC/MS analysis
[14] = Half life in human; type: ADME
[15] = biological target: T1, Potassium voltage-gated channel subfamily KQT member 2; assay: Activation of human Kv7.2 expressed in CHO cells assessed as increase in current amplitude with fast ON kinetics measured at holding potential of -40 mV by whole cell patch clamp electrophysiology assay; type: cell-based; in short: as §1

T1 sequence (O43526 whole entry): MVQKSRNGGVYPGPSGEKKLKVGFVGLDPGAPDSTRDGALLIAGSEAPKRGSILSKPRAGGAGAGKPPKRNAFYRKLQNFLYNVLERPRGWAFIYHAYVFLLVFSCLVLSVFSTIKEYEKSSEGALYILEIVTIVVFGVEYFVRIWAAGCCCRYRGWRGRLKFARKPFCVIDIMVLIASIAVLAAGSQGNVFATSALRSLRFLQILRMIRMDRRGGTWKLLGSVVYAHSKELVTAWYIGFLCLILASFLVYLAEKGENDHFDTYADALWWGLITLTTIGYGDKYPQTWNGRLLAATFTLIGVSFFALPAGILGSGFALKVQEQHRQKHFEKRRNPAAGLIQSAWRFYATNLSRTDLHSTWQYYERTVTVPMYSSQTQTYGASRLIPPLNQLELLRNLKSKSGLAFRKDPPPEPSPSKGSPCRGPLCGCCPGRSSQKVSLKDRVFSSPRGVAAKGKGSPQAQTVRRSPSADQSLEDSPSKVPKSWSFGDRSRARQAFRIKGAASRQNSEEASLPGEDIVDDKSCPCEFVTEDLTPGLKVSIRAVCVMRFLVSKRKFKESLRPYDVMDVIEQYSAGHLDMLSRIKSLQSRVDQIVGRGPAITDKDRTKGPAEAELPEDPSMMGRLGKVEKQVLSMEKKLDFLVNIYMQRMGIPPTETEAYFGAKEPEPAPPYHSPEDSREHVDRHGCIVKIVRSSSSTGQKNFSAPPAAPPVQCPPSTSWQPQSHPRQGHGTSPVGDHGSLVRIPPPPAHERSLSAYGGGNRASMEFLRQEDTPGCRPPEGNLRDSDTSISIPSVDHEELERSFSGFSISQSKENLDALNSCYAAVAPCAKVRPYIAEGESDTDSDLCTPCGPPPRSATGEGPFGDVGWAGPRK
Voltage-gated potassium channel, KQT; KCNQ2(Kv7.2)/KCNQ3(Kv7.3), sequence (O43526 whole entry): as above
Voltage-gated potassium channel, KQT; KCNQ2(Kv7.2)/KCNQ3(Kv7.3), sequence (O43525 whole entry): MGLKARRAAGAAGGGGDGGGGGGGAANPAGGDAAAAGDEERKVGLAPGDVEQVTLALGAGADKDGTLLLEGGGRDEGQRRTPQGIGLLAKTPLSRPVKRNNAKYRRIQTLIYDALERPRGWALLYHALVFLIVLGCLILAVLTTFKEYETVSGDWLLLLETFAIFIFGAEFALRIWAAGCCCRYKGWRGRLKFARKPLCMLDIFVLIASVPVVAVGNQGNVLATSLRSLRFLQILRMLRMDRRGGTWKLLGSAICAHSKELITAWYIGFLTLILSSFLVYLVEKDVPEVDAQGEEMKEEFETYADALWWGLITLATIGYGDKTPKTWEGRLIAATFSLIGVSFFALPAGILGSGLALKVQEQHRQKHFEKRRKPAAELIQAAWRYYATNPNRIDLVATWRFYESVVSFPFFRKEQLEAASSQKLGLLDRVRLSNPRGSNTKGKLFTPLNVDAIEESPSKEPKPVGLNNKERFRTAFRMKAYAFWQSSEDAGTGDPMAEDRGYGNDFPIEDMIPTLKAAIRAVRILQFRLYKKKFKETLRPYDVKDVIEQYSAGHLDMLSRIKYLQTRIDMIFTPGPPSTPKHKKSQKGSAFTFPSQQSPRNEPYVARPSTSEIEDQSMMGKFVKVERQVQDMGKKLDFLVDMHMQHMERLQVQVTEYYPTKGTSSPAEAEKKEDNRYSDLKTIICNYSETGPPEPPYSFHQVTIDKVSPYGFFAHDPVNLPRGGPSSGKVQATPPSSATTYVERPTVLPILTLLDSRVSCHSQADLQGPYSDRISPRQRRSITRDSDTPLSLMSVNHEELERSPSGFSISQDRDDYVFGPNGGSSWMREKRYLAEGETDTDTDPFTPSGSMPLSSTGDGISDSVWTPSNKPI

Compound: CC(C)(C)CC(=O)Nc1ccc2c(ccn2Cc2ccc(C(F)(F)F)cc2)c1
- EC50 [1]: 630 nM
- EC50 [2]: 80 nM
- metabolised at 1 h, 1000 µM (NAT (phase 2 metabolism)): 12.7%
- Activity [3]: Active
- EC50 [4]: 340 nM

Compound: CCCCCCC(=O)Nc1ccc2c(ccn2Cc2ccc(C(F)(F)F)cc2)c1
- V1/2 [5]: -38.2 mV
- V1/2 [6]: 18 mV
- Ratio EC50 [7]: 12
- Activity [3]: Active

Compound: CCOC(=O)Nc1ccc(NCc2ccc(F)cc2)cc1N [EZOGABINE]
- Activity [8]: Active
- V1/2 [5]: -24.4 mV
- Drug metabolism [9]: Metabolite detected
- Activity [10]: inactive
- Drug degradation [11]: 47.3%
- Drug metabolism [12]: Metabolite detected
- Retention time [13]: 14.4 min
- half-life [14]: 6 to 8 h
- metabolised at 1 h, 1000 µM (NAT (phase 2 metabolism)): 3.41%
- Activity [15]: Dose-dependent effect
